Source: ChEMBL document CHEMBL1142988 (J Med Chem, 2007)
Activity calls are given as the source filed them. The rule behind the calls is not given here.

Legend:
[1] = Antagonist activity at native AMPA receptor assessed as fDR-VRP reduction of neonatal rat spinal cord motorneurones; type: functional
Method in brief: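 Neonatal (1-5-day-old, non-anaesthetized) rat hemisected spinal cord. Concentration-response curves for antagonist (5 min applications) on the fast component of the dorsal root-evoked ventral root potential, with 2 mM MgSO4 and 50 µM (R)-AP5 (30 min preincubation) to block NMDA receptors; mean ± SEM, n = 3.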

[2] = target: Glutamate receptor ionotropic, kainate 1 (Rattus norvegicus, UniProt P22756); assay: Activity at native GLUK5 kainate receptor assessed as antagonism of kainite-induced depolarization of neonatal non-anaesthetised rat dorsal root fibres
Sequence of Glutamate receptor ionotropic, kainate 1 (P22756 whole entry): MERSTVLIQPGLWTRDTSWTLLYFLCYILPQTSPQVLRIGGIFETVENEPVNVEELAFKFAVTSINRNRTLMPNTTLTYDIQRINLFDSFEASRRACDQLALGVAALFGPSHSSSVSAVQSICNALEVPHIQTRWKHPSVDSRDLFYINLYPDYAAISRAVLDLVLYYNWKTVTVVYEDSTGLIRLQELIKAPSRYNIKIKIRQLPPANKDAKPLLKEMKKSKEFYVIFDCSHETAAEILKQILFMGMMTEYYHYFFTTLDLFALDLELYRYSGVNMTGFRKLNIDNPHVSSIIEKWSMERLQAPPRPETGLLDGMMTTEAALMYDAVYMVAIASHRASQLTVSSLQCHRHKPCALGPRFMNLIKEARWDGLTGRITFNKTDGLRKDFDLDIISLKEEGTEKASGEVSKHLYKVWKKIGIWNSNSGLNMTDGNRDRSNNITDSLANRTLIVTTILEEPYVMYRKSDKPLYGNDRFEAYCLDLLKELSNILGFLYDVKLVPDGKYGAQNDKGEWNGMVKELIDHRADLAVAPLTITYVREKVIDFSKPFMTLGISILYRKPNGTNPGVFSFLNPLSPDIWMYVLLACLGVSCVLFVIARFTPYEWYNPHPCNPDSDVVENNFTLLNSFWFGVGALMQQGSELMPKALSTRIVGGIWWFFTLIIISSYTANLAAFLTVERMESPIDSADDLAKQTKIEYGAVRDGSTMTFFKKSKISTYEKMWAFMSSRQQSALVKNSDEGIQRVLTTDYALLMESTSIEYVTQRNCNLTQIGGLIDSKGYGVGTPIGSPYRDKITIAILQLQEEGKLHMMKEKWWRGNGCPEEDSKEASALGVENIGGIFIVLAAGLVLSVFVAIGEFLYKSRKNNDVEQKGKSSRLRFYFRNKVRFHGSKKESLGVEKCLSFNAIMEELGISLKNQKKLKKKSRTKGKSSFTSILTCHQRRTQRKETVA

[3] = Activity at native AMPA receptor assessed as antagonism of (S)-5-fluoriwillardiine-induced depolarization of neonatal rat spinal cord motorneurones; type: functional
[4] = target: T1, Glutamate NMDA receptor (Rattus norvegicus) (UniProt P35439+Q00959+Q00960+Q00961+Q62645+Q8VHN2+Q9R1M7); assay: Antagonist activity at NMDA receptor assessed as inhibition of NMDA-induced depolarization of neonatal rat spinal cord motoneurons at 10 uM; type: functional
[5] = target: Metabotropic glutamate receptor 1 (Rattus norvegicus) (UniProt P23385); assay: Antagonist activity at mGlu1 receptor assessed as inhibition of DHPG-induced depolarization of neonatal rat motoneurons at 10 uM; type: functional
[6] = target: Metabotropic glutamate receptor 5 (Rattus norvegicus) (UniProt P31424); assay: Antagonist activity at mGlu5 receptor assessed as inhibition of DHPG-induced depolarization of neonatal rat spinal cord motoneurons at 10 uM; type: functional
Sequence of Metabotropic glutamate receptor 5 (Rattus norvegicus) (P31424 21-1203 limits assumed): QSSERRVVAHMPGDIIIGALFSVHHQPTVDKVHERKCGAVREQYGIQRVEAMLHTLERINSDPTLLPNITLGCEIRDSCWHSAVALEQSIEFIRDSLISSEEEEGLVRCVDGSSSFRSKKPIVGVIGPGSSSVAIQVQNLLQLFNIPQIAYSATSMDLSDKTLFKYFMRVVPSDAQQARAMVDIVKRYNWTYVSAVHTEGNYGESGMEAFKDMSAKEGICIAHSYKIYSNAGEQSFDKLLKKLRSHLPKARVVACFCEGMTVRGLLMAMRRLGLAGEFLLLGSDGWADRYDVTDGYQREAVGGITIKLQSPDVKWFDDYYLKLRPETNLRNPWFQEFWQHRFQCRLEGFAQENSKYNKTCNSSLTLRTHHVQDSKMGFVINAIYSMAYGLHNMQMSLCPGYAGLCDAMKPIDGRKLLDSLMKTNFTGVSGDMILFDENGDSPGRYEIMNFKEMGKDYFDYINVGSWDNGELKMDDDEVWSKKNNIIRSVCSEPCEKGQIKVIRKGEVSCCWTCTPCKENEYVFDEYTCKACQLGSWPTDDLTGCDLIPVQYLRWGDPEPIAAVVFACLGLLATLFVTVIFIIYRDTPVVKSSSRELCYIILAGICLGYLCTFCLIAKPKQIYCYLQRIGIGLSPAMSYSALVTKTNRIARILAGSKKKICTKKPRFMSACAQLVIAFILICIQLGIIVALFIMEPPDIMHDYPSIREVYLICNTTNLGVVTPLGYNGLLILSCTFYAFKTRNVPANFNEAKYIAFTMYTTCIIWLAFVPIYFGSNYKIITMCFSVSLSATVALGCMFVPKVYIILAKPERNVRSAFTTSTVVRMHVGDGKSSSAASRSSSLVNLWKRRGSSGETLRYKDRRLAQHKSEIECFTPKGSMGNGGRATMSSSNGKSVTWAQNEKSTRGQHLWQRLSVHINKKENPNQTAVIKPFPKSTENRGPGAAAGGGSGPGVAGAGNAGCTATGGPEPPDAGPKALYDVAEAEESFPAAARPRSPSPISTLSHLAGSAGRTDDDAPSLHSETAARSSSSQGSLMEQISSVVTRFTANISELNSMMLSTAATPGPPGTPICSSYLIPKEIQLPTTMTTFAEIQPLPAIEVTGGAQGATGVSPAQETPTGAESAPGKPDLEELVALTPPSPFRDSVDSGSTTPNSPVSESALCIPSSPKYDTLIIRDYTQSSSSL

[7] = target: Glutamate receptor 2 (Homo sapiens, UniProt P42262); assay: Antagonist activity at human recombinant GLUA2-AMPA receptor expressed in HEK293 cells assessed as inhibition of glutamate-stimulated calcium influx by FLIPR assay; type: functional, cell-based
Sequence of Glutamate receptor 2 (P42262 whole entry): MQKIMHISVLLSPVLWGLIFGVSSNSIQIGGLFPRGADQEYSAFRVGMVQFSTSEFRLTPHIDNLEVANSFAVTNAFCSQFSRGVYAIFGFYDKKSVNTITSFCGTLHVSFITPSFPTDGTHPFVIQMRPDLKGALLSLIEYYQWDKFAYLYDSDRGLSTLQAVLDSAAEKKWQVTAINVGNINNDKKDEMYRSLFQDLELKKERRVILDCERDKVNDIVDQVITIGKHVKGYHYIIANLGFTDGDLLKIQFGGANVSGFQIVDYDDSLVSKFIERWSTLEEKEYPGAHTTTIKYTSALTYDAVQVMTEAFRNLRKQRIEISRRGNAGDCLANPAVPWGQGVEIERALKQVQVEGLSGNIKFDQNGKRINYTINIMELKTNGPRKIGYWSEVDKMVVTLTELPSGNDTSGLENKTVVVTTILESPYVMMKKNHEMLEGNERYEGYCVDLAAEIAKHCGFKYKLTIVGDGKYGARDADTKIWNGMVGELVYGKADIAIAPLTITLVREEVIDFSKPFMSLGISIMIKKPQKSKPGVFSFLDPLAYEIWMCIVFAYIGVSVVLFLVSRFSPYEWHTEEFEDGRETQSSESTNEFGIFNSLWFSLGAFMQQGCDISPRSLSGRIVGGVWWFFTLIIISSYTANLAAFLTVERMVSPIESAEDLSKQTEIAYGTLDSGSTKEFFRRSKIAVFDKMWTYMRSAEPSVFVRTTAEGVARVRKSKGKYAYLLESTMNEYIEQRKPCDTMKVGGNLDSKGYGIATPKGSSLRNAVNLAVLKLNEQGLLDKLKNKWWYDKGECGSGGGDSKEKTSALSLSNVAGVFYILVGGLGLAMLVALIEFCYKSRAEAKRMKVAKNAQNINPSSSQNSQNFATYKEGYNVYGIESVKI

[8] = target: Glutamate receptor ionotropic, kainate 1 (Homo sapiens) (UniProt P39086); assay: Antagonist activity at human recombinant GLUK5 receptor expressed in HEK293 cells assessed as inhibition of glutamate-stimulated calcium influx by FLIPR assay; type: functional, cell-based
Sequence of Glutamate receptor ionotropic, kainate 1 (Homo sapiens) (P39086 whole entry): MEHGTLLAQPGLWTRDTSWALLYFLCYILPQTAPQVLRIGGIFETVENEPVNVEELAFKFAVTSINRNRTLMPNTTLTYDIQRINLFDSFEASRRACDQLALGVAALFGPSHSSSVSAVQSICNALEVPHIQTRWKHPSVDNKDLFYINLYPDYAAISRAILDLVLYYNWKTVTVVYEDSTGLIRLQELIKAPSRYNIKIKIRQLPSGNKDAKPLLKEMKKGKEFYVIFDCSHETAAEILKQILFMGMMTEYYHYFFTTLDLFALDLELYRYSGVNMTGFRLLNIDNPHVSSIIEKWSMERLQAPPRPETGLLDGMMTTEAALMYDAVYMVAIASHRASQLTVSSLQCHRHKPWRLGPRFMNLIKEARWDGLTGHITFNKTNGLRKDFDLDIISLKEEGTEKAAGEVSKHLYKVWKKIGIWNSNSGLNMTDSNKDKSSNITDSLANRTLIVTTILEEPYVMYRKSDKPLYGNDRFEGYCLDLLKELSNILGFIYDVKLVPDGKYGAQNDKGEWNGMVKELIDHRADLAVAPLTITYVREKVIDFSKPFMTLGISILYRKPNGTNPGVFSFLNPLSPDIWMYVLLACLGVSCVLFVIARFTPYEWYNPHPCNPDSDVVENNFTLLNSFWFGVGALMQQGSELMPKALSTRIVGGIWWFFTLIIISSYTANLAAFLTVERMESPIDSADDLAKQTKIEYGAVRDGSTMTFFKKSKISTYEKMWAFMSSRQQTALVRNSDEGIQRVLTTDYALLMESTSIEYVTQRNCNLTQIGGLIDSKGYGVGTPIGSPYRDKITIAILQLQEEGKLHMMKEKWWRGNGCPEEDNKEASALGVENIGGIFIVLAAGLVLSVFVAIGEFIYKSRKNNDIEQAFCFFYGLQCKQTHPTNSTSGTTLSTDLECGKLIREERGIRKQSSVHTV
Method in brief: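 Human GLUK5(Q) cells (Bmax of [3H]kainate binding 1.7 pmol/mg) loaded with calcium dye and read on FLIPR. Kb derived from IC50 by Cheng-Prusoff. Mean ± SEM, n = 3.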

[9] = target: Glutamate receptor ionotropic, kainate 1 (Homo sapiens) (UniProt P39086); assay: Antagonist activity at human recombinant GLUK5/GLUK2 expressed in HEK293 cells assessed as inhibition of glutamate-stimulated calcium influx by FLIPR assay; type: functional, cell-based
[10] = target: Glutamate receptor ionotropic, kainate 2 (Homo sapiens, UniProt Q13002); assay: Antagonist activity at human recombinant GLUK6 expressed in HEK293 cells assessed as inhibition of glutamate-stimulated calcium influx by FLIPR assay; type: functional, cell-based
Sequence of Glutamate receptor ionotropic, kainate 2 (Q13002 whole entry): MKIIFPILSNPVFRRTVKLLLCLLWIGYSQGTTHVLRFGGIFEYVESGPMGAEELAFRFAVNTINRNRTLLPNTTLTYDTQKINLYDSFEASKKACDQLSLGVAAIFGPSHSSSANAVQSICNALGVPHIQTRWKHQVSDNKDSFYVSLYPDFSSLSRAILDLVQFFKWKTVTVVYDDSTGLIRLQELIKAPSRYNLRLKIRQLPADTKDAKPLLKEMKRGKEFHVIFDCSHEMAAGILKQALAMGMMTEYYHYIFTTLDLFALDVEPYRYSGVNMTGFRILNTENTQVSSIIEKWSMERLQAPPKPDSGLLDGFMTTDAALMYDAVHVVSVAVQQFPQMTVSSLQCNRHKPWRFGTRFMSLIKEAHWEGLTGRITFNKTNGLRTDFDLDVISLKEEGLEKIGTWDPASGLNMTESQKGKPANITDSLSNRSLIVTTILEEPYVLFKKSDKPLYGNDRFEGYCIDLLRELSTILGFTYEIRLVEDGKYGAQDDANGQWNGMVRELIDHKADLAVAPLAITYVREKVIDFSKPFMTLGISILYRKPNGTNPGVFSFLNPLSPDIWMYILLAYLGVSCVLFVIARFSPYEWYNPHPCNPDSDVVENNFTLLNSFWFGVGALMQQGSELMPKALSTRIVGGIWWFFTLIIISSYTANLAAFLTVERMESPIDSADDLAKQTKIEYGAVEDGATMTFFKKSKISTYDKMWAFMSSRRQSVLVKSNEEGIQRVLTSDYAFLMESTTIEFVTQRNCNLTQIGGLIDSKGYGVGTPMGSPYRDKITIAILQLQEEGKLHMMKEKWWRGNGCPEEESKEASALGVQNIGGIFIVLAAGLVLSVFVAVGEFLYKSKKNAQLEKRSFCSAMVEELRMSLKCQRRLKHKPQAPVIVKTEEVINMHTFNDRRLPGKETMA

[11] = Antagonist activity at human recombinant GLUK6/GLUK2 expressed in HEK293 cells assessed as inhibition of glutamate-stimulated calcium influx by FLIPR assay; type: functional, cell-based
[12] = Antagonist activity at human recombinant GLUK6/GLUK2 expressed in HEK293 cells assessed as inhibition of glutamate-stimulated calcium influx at 100 uM by FLIPR assay; type: functional
[13] = Antagonist activity at human recombinant GLUK5/GLUK6 expressed in HEK293 cells assessed as inhibition of glutamate-stimulated calcium influx by FLIPR assay; type: functional, cell-based
[14] = target: T1, Glutamate NMDA receptor (Rattus norvegicus); assay: Antagonist activity at NMDA receptor assessed as inhibition of NMDA-induced depolarization of neonatal rat spinal cord motoneurons at 1 uM; type: functional
[15] = target: Metabotropic glutamate receptor 1 (Rattus norvegicus) (UniProt P23385); assay: Antagonist activity at mGlu1 receptor assessed as inhibition of DHPG-induced depolarization of neonatal rat spinal cord motoneurons at 1 uM; type: functional
[16] = target: Metabotropic glutamate receptor 5 (Rattus norvegicus) (UniProt P31424); assay: Antagonist activity at mGlu5 receptor assessed as inhibition of DHPG-induced depolarization of neonatal rat spinal cord motoneurons at 1 uM; type: functional

SMILES	IC50 [1]	Kd [2]	IC50 [11]	further results
N[C@@H](Cn1cc(Br)c(=O)n(Cc2ccsc2C(=O)O)c1=O)C(=O)O	42.9 µM	0.025 µM	–	–
N[C@@H](Cn1ccc(=O)n(Cc2ccsc2C(=O)O)c1=O)C(=O)O	31.2 µM	0.105 µM	> 100 µM	Kd [3]: 71.4 µM; IC50 [7]: > 100 µM; Kb [8]: 0.12 µM; Kb [9]: 0.18 µM; Kb [13]: 0.12 µM; IC50 [10]: > 100 µM
NS(=O)(=O)c1cccc2c1c([N+](=O)[O-])cc1nc(O)c(O)nc12 [NBQX]	–	–	135 µM	IC50 [13]: 28 µM
N[C@@H](Cn1ccc(=O)n(Cc2ccoc2C(=O)O)c1=O)C(=O)O	11.7 µM	1.88 µM	–	–
Cc1cn(C[C@H](N)C(=O)O)c(=O)n(Cc2cc(-c3ccccc3)sc2C(=O)O)c1=O	16.6 µM	0.012 µM	> 100 µM	Kd [3]: 108 µM; Activity [14]: inactive; Activity [15]: inactive; Activity [16]: inactive; IC50 [7]: > 100 µM; Kb [8]: 0.007 µM; Kb [9]: 0.005 µM; IC50 [10]: > 100 µM
N#Cc1cc2c(cc1[N+](=O)[O-])=NC(=O)C(=O)N=2	–	1.38 µM	–	–

Continued, in another order:

IC50 [1]	Kd [2]	IC50 [11]	SMILES	further results
55.3 µM	0.055 µM	–	N[C@@H](Cn1cc(C(F)(F)F)c(=O)n(Cc2ccsc2C(=O)O)c1=O)C(=O)O	–
16.2 µM	0.018 µM	> 100 µM	Cc1cn(C[C@H](N)C(=O)O)c(=O)n(Cc2ccsc2C(=O)O)c1=O	Kd [3]: 83.4 µM; Activity [4]: inactive; Activity [5]: inactive; Activity [6]: inactive; IC50 [7]: > 100 µM; Kb [8]: 0.01 µM; Kb [9]: 0.008 µM; IC50 [10]: > 100 µM; inhibition at 100 µM [12]: 27%
51.2 µM	0.023 µM	–	Cc1cn(C[C@H](N)C(=O)O)c(=O)n(Cc2ccccc2C(=O)O)c1=O	–
106 µM	–	> 300 µM	N[C@@H](Cn1ccc(=O)n(Cc2ccccc2C(=O)O)c1=O)C(=O)O	IC50 [7]: > 300 µM; Kb [8]: 0.6 µM; Kb [9]: 1 µM; Kb [13]: 0.8 µM; IC50 [10]: > 300 µM
63.9 µM	0.102 µM	–	N[C@@H](Cn1cc(Br)c(=O)n(Cc2ccccc2C(=O)O)c1=O)C(=O)O	–
2.8 µM	0.01 µM	–	Cc1cn(C[C@H](N)C(=O)O)c(=O)n(Cc2c(C(=O)O)sc(Br)c2Br)c1=O	–
74.1 µM	–	–	N[C@@H](Cn1cc(I)c(=O)n(Cc2ccccc2C(=O)O)c1=O)C(=O)O	–
18.5 µM	0.358 µM	–	N[C@@H](Cn1cc(F)c(=O)n(Cc2ccccc2C(=O)O)c1=O)C(=O)O	–
25.1 µM	0.08 µM	–	Cc1cn(C[C@H](N)C(=O)O)c(=O)n(Cc2ccoc2C(=O)O)c1=O	–
